# Results: ChEMBL document CHEMBL1159036, “Design and synthesis of selective inhibitors of placental alkaline phosphatase” (Bioorg Med Chem, 2010)
# Columns and labels:
# [1] = biological target: Intestinal-type alkaline phosphatase (Homo sapiens, UniProt P09923); assay: Inhibition of IAP by analogous luminescence assay
# [2] = Selectivity ratio of IC50 for TNAP to IC50 for PLAP
# [3] = biological target: T1, Alkaline phosphatase, tissue-nonspecific isozyme (Homo sapiens, UniProt P05186); assay: Inhibition of TNAP by analogous luminescence assay
# T1 sequence (P05186 whole entry): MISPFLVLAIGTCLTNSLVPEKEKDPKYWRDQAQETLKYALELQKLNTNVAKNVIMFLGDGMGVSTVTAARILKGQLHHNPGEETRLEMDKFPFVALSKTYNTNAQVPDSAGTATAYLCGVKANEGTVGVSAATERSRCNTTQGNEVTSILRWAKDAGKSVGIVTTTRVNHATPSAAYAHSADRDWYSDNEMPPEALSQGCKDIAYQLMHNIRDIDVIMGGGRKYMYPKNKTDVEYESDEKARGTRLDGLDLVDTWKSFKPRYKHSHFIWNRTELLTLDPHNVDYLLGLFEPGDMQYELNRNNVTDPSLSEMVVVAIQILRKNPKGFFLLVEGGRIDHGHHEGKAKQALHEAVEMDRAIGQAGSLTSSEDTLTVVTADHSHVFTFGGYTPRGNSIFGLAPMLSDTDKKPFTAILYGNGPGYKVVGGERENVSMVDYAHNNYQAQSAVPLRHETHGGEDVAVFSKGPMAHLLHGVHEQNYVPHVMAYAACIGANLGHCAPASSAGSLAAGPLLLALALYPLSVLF
# [4] = biological target: Alkaline phosphatase, germ cell type (Homo sapiens, UniProt P10696); assay: Inhibition of GCAP by analogous luminescence assay
# Sequence of Alkaline phosphatase, germ cell type (P10696 whole entry): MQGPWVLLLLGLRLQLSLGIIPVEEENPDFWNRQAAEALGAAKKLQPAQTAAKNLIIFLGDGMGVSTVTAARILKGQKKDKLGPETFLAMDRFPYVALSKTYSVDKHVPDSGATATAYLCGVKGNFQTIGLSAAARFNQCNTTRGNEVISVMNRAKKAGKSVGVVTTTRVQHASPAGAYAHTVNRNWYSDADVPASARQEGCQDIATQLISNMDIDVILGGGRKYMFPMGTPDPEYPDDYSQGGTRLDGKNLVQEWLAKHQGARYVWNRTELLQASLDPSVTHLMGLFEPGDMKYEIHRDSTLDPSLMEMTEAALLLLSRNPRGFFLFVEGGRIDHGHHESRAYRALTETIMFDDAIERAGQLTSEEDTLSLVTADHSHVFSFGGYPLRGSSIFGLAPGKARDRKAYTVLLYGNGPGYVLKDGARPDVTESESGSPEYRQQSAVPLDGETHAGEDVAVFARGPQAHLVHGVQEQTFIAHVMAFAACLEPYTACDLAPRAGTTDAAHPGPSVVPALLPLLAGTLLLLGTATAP
# How it was run: (§1)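 GCAP and PLAP IC50s were measured together in dose-response runs on a separate occasion, using enzyme concentrations that differed from those of the main assays.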
# [5] = Selectivity ratio of IC50 for GCAP to IC50 for PLAP; how it was run: as §1
# [6] = Selectivity ratio of IC50 for IAP to IC50 for PLAP
# Sequence of Intestinal-type alkaline phosphatase (P09923 whole entry): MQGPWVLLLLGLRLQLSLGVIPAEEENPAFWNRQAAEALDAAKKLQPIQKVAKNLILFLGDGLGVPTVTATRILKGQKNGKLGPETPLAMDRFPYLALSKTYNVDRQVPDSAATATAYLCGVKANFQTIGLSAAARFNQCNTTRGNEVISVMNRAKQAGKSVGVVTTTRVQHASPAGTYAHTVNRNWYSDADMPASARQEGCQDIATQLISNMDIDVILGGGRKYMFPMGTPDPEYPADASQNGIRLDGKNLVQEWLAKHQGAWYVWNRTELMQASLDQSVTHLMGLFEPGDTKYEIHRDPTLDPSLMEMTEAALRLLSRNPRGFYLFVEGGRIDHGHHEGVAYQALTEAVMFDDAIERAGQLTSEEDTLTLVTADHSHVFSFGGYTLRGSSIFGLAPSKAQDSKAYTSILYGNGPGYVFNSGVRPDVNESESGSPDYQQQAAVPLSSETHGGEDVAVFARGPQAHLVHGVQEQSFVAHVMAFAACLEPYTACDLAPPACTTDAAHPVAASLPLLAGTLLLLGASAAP
IC50 [1],IC50 [3],SMILES,other results
> 5 µM,,N[C@@H](Cc1c[nH]c2ccccc12)C(=O)O [TRYPTOPHAN],
> 100 µM,26.3 µM,Cc1nc2ccccc2n1CC(=O)c1ccc(O)c(O)c1,IC50 [4]: 9.4 µM
,29.2 µM,COc1ccc2c(c1OC)C(=O)OC2CC(=O)c1ccc(O)c(O)c1 (configuration not stated),
,8 µM,COc1ccc(-n2nnnc2SCC(=O)c2ccc(O)c(O)c2)cc1,
,93.8 µM,O=C(CNc1nc2ccccc2[nH]1)c1ccc(O)c(O)c1,Ratio IC50 [5]: 0.7; IC50 [4]: 6.2 µM
,> 100 µM,O=C(Cn1cnnc1)c1ccc(O)c(O)c1,
> 5 µM,,c1ccc([C@H]2CN3CCSC3=N2)cc1 [LEVAMISOLE],
,> 100 µM,O=C(Cn1ccnc1-c1ccccc1)c1ccc(O)c(O)c1,
,47.5 µM,O=C(Cn1cnc(Br)c1)c1ccc(O)c(O)c1,

# Continued, compound first:
SMILES,IC50 [1],IC50 [3],other results
N=C(N)NCCCC[C@H](N)C(=O)O,> 5 µM,,
Cc1nc(Br)cn1CC(=O)c1ccc(O)c(O)c1,,8.7 µM,Ratio IC50 [2]: 1.7
O=C(Cn1cnc2ccccc21)c1ccc(O)c(O)c1,,18 µM,IC50 [4]: 2.7 µM
CC(C)C[C@H](N)C(=O)O [LEUCINE],> 5 µM,,
Cc1cc2ncn(CC(=O)c3ccc(O)c(O)c3)c2cc1C,,> 100 µM,
Cc1nccn1CC(=O)c1ccc(O)c(O)c1,,78.3 µM,IC50 [4]: 30.5 µM
N[C@@H](Cc1ccccc1)C(=O)O [PHENYLALANINE],> 5 µM,,
CCc1nccn1CC(=O)c1ccc(O)c(O)c1,> 100 µM,> 100 µM,Ratio IC50 [5]: 2.1; Ratio IC50 [2]: > 27; IC50 [4]: 1.7 µM; Ratio IC50 [6]: > 24
CC(C)C[C@H](N)C(N)=O [LEUCINE AMIDE],> 5 µM,,
Cn1c(=O)c2[nH]cnc2n(C)c1=O [THEOPHYLLINE],> 5 µM,,
O=C(Cn1ccnc1)c1ccc(O)c(O)c1,,> 100 µM,Ratio IC50 [5]: 0.6; Ratio IC50 [2]: > 32; IC50 [4]: 1.2 µM; Ratio IC50 [6]: 15
Cc1cnn(CC(=O)c2ccc(O)c(O)c2)c1,,> 100 µM,Ratio IC50 [6]: 25
Cc1cn(CC(=O)c2ccc(O)c(O)c2)cn1,,41.1 µM,Ratio IC50 [2]: 7
Cc1cc(C)nc(SCC(=O)c2ccc(O)c(O)c2)n1,,,IC50 [4]: 0.6 µM
CC(C)NCC(=O)c1ccc(O)c(O)c1,,> 100 µM,
